PGE2 EP2 inh: EP2 receptor (human) inhibition; AID 1422; inhibition, % at 25 µM; C6 glioma cells expressing human EP2, cAMP TR-FRET; cells stimulated with saturating PGE2; 0.52% of 260,000 active; P43116;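 active means percent inhibition above 40 after rounding to a whole number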;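 further: rat C6 glioma host cells with rolipram phosphodiesterase inhibitor present; the protocol text gives 20 µM as final concentration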
Target sequence (P43116 whole entry, looked up): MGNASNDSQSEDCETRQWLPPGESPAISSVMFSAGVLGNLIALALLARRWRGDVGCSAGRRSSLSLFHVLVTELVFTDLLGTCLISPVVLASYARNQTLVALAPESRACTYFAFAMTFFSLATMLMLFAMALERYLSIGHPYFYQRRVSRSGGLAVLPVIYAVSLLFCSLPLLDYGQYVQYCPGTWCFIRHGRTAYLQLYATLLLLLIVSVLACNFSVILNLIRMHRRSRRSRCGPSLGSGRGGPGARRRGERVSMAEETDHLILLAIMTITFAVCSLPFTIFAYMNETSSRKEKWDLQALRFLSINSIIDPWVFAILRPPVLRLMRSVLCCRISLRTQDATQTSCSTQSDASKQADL
EP2 mod: EP2 receptor (human) modulation | EP2-expressing cells, cAMP HTRF FRET, PGE2 co-stimulation | P43116 | 0.83% of 260,000 active | induction, % at 25 µM;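 active means compounds whose cAMP rise, as percent of the full-agonist control response, exceeds 60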;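 further: rat C6 glioma line stably carrying human EP2 under a CMV promoter; the protocol text gives 20 µM as final concentration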
Exocytosis inh: lytic granule exocytosis inhibition | TALL-104 LAMP-1 surface exposure, flow cytometry; cells stimulated with thapsigargin and PMA | inhibition, % at 10 µM | 0.66% of 360,000 active;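 active means inhibition above about 55%, limit read from the data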
MC4R antag cAMP: antagonists of human melanocortin 4 receptor (MC4R); MC4R-expressing cells, MTII-stimulated cAMP, LANCE TR-FRET; 0.48% of 360,000 active; P32245; inhibition, % at 6.5 µM;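 active means inhibition above its plate's cutoff, the mean of tested wells on that plate plus 3 SD, cut at about 29% in these data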
Target sequence (P32245 whole entry, looked up): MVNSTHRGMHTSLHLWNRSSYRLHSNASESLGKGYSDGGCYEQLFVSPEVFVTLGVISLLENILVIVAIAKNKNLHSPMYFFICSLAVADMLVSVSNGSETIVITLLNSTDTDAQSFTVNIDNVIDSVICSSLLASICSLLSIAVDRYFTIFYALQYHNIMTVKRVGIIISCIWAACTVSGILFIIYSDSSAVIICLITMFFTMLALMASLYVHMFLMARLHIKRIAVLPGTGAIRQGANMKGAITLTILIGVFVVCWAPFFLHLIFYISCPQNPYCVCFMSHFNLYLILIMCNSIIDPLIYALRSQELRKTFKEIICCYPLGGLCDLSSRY
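System: U2OS-MC4R stable cell line; Technique: Eu-cAMP/anti-cAMP TR-FRET, emission 671 nm; Repeats: single well per compound; Also added: Melanotan II; Dosing: one concentration, 6.5 µM nominal; Schedule: 30-min compound, 1-h challenge, 1-h detection, room temperature.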
MC4R barr agon: agonists of human melanocortin 4 receptor (MC4R) beta-arrestin. activation, % at 8.9 µM. 0.98% of 360,000 active. U2OS MC4R beta-arrestin complementation, luminescence; percent of melanotan II response, DMSO zero;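 active means activation above a per-plate cutoff, the mean activation of sample wells on that plate plus 3 SD, cut at about 8% in these data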
T cell modulator: modulates CD8 T cell binding to vesicles; response (vesicle binding), % at 7 µM; AID 2052; 0.068% of 330,000 active; 2C CD8+ T cell-vesicle binding, flow cytometry; hits give low values;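 active means response, share of CD8 T cells binding vesicles, and their 90th percentile fluorescence all below set limits, cut at about 80% in these data, passing the limit was not always enough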;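 further: values below 100% mean blocked vesicle binding to the CD8+ T cells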
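incubation = binding step 1.5 h, 37 °C, antibody labelling 20 min, ice | test system = 2C mouse CD8+ T cells | read-out basis = percent CD8+ FL2 mean versus row control | controls = Peptide-free naked vesicles (low) and QL9 vesicles with 0.7% DMSO vehicle (high) | detection = flow cytometry of vesicle-bound cells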
U2OS cAMP counter: counter-screen for MC4R antagonists: nonselective cAMP signaling inhibitors | 26% of 1,600 active | shares compounds with MC4R antag cAMP | inhibition, % at 6.5 µM | parental U2OS, forskolin cAMP, LANCE TR-FRET;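 active means mean inhibition over triplicates above the low-control well mean plus 3 SD, set per campaign, cut at about 13% in these data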;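 further: signal is single emission at 671 nm which falls as cellular cAMP rises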
MC4R cAMP antag: human MC4R cAMP antagonism confirmation | shares compounds with MC4R antag cAMP | MC4R-expressing cells, MTII-stimulated cAMP, TR-FRET | inhibition, % at 6.5 µM | 27% of 1,600 active | AID 602195; in the data active means inhibition above about 29%
MC4R barr conf: human MC4R beta-arrestin agonism confirmation | U2OS MC4R beta-arrestin recruitment, luminescence; scaled DMSO 0%, Melanotan II 100% | shares compounds with MC4R barr agon | 31% of 2,400 active | activation, % at 8.9 µM | AID 602192;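 active means mean activation across replicates above the hit cutoff set in the earlier primary screen, cut at about 8% in these data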
MOR-DOR barr ag: OPRM1-OPRD1 heterodimer agonism counter-screen. shares compounds with MC4R barr agon. U2OS PathHunter beta-arrestin, beta-gal luminescence; percent of deltorphin B response, DMSO zero. activation, % at 9.2 µM. 5.8% of 2,400 active. AID 602194;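 active means mean activation across replicates exceeds the hit threshold derived in the earlier primary screen, cut at about 18% in these data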
Exocytosis CP01: blocks lytic granule exocytosis; shares compounds with Exocytosis inh; TALL-104 cells, LAMP-1 externalization, flow cytometry; stimulated with PMA plus thapsigargin; inhibition, % at 10 µM; 11% of 1,500 active; in the data active means inhibition above about 60%
Hits are given with their value; n = inactive; x = not tested or not shown. This is a sample that favours compounds with a hit; in the whole collection about 2.6% have one here.

SMILES	PGE2 EP2 inh	EP2 mod	Exocytosis inh	MC4R antag cAMP	MC4R barr agon	T cell modulator	others
COc1ccc(C(C)=O)cc1CC(C(=O)c1ccc(F)cc1)N(C)C (configuration not stated)	n	n	n	n	n	n
C[C@@H]1CC[C@@]2(NC1)O[C@H]1C[C@H]3[C@@H]4CC=C5C[C@@H](O)CC[C@]5(C)[C@H]4CC[C@]3(C)[C@H]1[C@@H]2C	x	x	n	n	n	n
CC(C)[C@H]1CC2C3CC=C4C[C@@H](O)CC[C@]4(C)C3CC[C@]2(C)[C@H]1O (some centres not stated)	x	x	n	n	n	n
COc1cc2c(cc1OC)-c1c(OC)c(OC)cc3c1[C@H](C2)[N+](C)(C)CC3	n	n	n	n	n	n
CC/C(=N\Nc1ccccc1)c1c(O)n(-c2ccc(OC)cc2)c(=O)[nH]c1=O	n	n	n	33	n	n	U2OS cAMP counter=n;MC4R cAMP antag=n
FC(F)(F)Oc1ccc(C2NCc3ccccc3-n3cccc32)cc1 (configuration not stated)	x	x	59	n	n	n	Exocytosis CP01=n
CCOC(=O)[C@]12Cc3cc(OC)ccc3[C@H]1N(C1CCCCC1)C(=O)c1ccccc12	x	x	67	x	x	x	Exocytosis CP01=n
C[C@]12CC[C@@H](O)CC1=CCC1C2CC[C@]2(C)C(=O)[C@H](F)CC12 (some centres not stated)	x	x	n	n	n	n
CC12CCC3C(CC=C4CC(O)CCC43C)C1C/C(=C\c1cccc(F)c1)C2=O (configuration not stated)	n	n	n	n	14	n	MC4R barr conf=n;MOR-DOR barr ag=n
Cc1ccccc1CC(=O)N(CCN(C)C)CC1CCCN(Cc2ccccc2F)C1 (configuration not stated)	x	x	62	n	n	n	Exocytosis CP01=n
C=C1C(=O)OC2CC3(C)OC3CCC(C)=CC(OC(C)=O)C12 (configuration not stated)	x	x	n	n	n	x
O=P(O)(O)c1ccccc1 (tested in a mixture with another compound)	n	n	x	x	x	x
C[C@H]1OC(O[C@H]2[C@@H](O)CC(O[C@H]3[C@@H](O)C[C@H](O[C@H]4CC[C@]5(C)C6CC[C@]7(C)[C@@H](C8=CC(=O)OC8)[C@@H](O)C[C@]7(O)[C@@H]6CC[C@@H]5C4)O[C@@H]3C)O[C@@H]2C)C[C@H](O)C1O (some centres not stated)	n	n	x	x	x	x
C=CCn1c(O)c(C(CC)=Nc2cccc(C(=O)O)c2)c(=O)[nH]c1=O	n	n	n	31	n	n	U2OS cAMP counter=n;MC4R cAMP antag=n
Cc1[nH]c2c(C)cccc2c1CC(=O)N(CCN(C)C)C1CCN(C)CC1	n	n	x	x	x	x
O=C(CNC(=O)OCc1ccccc1)Nc1ccc(Br)cc1C(=O)c1ccccc1Cl	n	n	n	n	n	n
COc1cccc(C(=O)C2CCCN(Cc3ccc4nonc4c3)C2)c1 (configuration not stated)	n	n	n	n	n	n
Cc1cc(OCC(=O)N2CCC(C(=O)NCC(C)C)CC2)c2c3c(c(=O)oc2c1)CCCC3	x	x	n	n	n	n
Cc1ncc2n1-c1ccc(Cl)cc1C(c1ccccc1F)=NC2	x	x	n	n	n	n
COc1ccc(CN2Cc3cnnn3-c3ccccc3C2C#N)cc1 (configuration not stated)	x	x	n	32	n	x	U2OS cAMP counter=n;MC4R cAMP antag=n
O=c1[nH]cnc2nc(-c3ccc(N(CCCl)CCCl)cc3)[nH]c12	x	x	n	n	9.8	x	MC4R barr conf=13;MOR-DOR barr ag=19
C=C1C(=O)OC2CC3(C)OC3C3OC3C3=CC(OC3=O)C12 (configuration not stated)	x	x	n	43	n	x	U2OS cAMP counter=19;MC4R cAMP antag=33
O=[N+]([O-])/C=C1\NCCN1Cc1ccc(Cl)nc1	n	n	n	n	n	n
O=C1NC(=O)C(=Cc2ccc(SC3CCCCC3)o2)C(=O)N1	n	n	n	38	n	n	U2OS cAMP counter=n;MC4R cAMP antag=n
COc1ccc(S(=O)(=O)N2CC3CC(C2)c2cccc(=O)n2C3)cc1 (configuration not stated)	n	n	n	n	n	n
SMILES	PGE2 EP2 inh	EP2 mod	Exocytosis inh	MC4R antag cAMP	MC4R barr agon	T cell modulator	others
CCOC(=O)[C@]12Cc3cc(Cl)ccc3[C@H]1N(C1CCCCC1)C(=O)c1ccccc12	x	x	83	x	x	x	Exocytosis CP01=n
CCCCCCn1c(=O)c(C(=O)Nc2nc(CC(=O)OCC)cs2)c(O)c2ccccc21	n	n	n	n	n	n
CN1C(=O)C(c2ccccc2)C(=O)N(C)C1=O	x	x	n	30	n	n	U2OS cAMP counter=n;MC4R cAMP antag=n
Cc1cc2oc(=O)cc(-c3cc4ccccc4o3)c2cc1OC(=O)N(C)C	x	x	n	n	17	n	MC4R barr conf=n;MOR-DOR barr ag=n
CC1=CC(=C2C(=O)NC(=S)NC2=O)C=C(C(F)(F)F)N1Cc1ccccc1	n	n	n	n	n	n
CN(C(=O)Cc1ccc2c(c1)OCO2)C1CCCN(Cc2ccccc2F)C1 (configuration not stated)	x	x	n	n	n	n
CC12Cc3cnoc3C=C1CCC1C2CCC2(C)C1CCC2(C)O (configuration not stated)	x	x	n	n	n	x
c1ccc(C[C@H]2CN3CCC[C@H]3CN2Cc2cccnc2)cc1	n	n	x	x	x	x
O=C1CN=C(c2ccc(Cl)cc2)c2oc3ccccc3c2N1	n	n	n	n	11	n	MC4R barr conf=n;MOR-DOR barr ag=n
Cc1cc(Cl)cc2c1NC(c1cccnc1)C1CC=CC21 (configuration not stated)	n	n	x	x	x	x
CCOc1cc2[nH]c(=S)n(CCCC(=O)N3CCC4(CC3)OCCO4)c(=O)c2cc1OCC	n	n	n	29	n	n	U2OS cAMP counter=n;MC4R cAMP antag=n
COc1cccc(C(=O)C2CCCN(Cc3cccc4c3OCO4)C2)c1 (configuration not stated)	n	n	n	29	n	n	U2OS cAMP counter=n;MC4R cAMP antag=n
CCOC(=O)[C@]12Cc3cc(Cl)ccc3[C@H]1N(C(C)C)C(=O)c1ccccc12	x	x	n	x	x	x
CCOc1ccccc1CN1C2CCC1CC(c1ccc(C)cc1)C2 (configuration not stated)	x	x	67	n	n	n	Exocytosis CP01=n
C=CCOC(=O)COc1cc(C)cc2oc(=O)c3c(c12)CCC3	n	n	n	n	11	n	MC4R barr conf=9.0;MOR-DOR barr ag=n
CC1=C(O)C(=O)C=C2C1=CC=C1C2(C)CCC2(C)C3CC(C)(C(=O)O)CCC3(C)CCC12C (configuration not stated)	x	x	106	32	n	x	U2OS cAMP counter=n;MC4R cAMP antag=n
Cc1cccc(CNCCc2c[nH]c3ccccc23)c1	x	x	80	n	n	n	Exocytosis CP01=n
